Measured values reported in ChEMBL document CHEMBL4266059, “Synthesis of Cyanoenone-Modified Diterpenoid Analogs as Novel Bmi-1-Mediated Antitumor Agents” (ACS Med Chem Lett, 2018).
Activity calls are given as the source filed them. The calls are words filed in the database; no cut-off is given here.

Tests used:
[1] = test system: HCT-116; test: Inhibition of cancer stem cell proliferation in human HCT116 cells assessed as CD133/CD44-positive cell population at 1 uM after 48 hrs by flow cytometry (reference value: 85.1 to 86.6%); type: functional; parameters: scale not given: the % may be the effect or the level left
[2] = test system: HCT-116; test: Inhibition of Bmi1 protein expression in human HCT116 cells after 8 hrs by Western blot analysis; type: functional, cell-based
[3] = test system: Mus musculus; test: Toxicity in nude mouse xenografted with human HCT116 cells assessed as abnormality in spleen at 5 to 10 mg/kg/day, ip for 18 days by hematoxylin and eosin staining based microscopic analysis; type: organism-based; conditions: in vivo, 432 h
Method in brief: (§1)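 HCT116 subcutaneous xenografts in nude mice; mice randomized into groups of n = 6 and given vehicle (DMSO), test article or reference intraperitoneally daily for 18 days, then sacrificed. End points were excised tumor weight and volume, body weight, histology of heart, liver, spleen, lung and kidney, and immunohistochemistry of tumors for Ki67 and Bmi-1.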

[4] = test system: HCT-116; test: Effect on total Ring1b protein expression in human HCT116 cells at 0.5 to 4 uM after 8 hrs by Western blot analysis; type: functional, cell-based
Method in brief: (§2)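 HCT116 cells treated with test agents at the indicated concentrations for 8 h. Bmi-1, H2A-K119 ubiquitinated H2A (ub-H2A), total H2A and Ring1b detected by Western blot.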

[5] = test system: Mus musculus; test: Toxicity in nude mouse xenografted with human HCT116 cells assessed as abnormality in lung at 5 to 10 mg/kg/day, ip for 18 days by hematoxylin and eosin staining based microscopic analysis; type: organism-based; conditions: in vivo, 432 h; method in brief: as §1
[6] = test system: HCT-8; test: Antiproliferative activity against human HCT8 cells after 72 hrs by SRB assay; type: functional, cell-based; conditions: HCT-8, 72 h
[7] = target: T1, Polycomb complex protein BMI-1 (Homo sapiens) (UniProt P35226); test: Inhibition of Bmi1 in human HCT116 cells assessed as reduction in H2A-K119Ub level after 8 hrs by Western blot analysis; type: cell-based; method in brief: as §2
T1 sequence (whole entry): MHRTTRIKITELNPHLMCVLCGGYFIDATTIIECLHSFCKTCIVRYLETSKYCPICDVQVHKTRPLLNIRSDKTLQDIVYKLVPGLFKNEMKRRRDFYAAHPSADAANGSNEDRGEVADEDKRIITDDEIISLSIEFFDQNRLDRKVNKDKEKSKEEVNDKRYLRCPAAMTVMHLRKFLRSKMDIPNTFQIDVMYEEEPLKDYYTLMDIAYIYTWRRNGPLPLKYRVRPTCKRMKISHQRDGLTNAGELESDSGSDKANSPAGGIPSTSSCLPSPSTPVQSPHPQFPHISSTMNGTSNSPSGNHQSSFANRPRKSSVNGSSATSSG

[8] = test system: HT-29; test: Antiproliferative activity against human HT-29 cells after 72 hrs by SRB assay; type: functional, cell-based; conditions: HT-29, 72 h
[9] = test system: HCT-116; test: Inhibition of colony formation in human HCT116 cells after 7 days by crystal violet staining based assay; type: functional, cell-based
Method in brief: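 HCT116 colony formation assay over a concentration series; read-out was colony number and size.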

[10] = Antiproliferative activity against HAF after 72 hrs by SRB assay; parameters: species or system Homo sapiens
[11] = test system: Mus musculus; test: Toxicity in nude mouse xenografted with human HCT116 cells assessed as abnormality in kidney at 5 to 10 mg/kg/day, ip for 18 days by hematoxylin and eosin staining based microscopic analysis; type: organism-based; conditions: in vivo, 432 h; method in brief: as §1
[12] = test system: HCT-116; test: Antimigratory activity against human HCT116 cells at 1 uM after 24 hrs by crystal violet staining based transwell migration assay relative to control; type: functional
Method in brief: (§3)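 HCT116 cells in transwell chambers; migration compared with untreated control (0 μM).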

[13] = test system: Mus musculus; test: Toxicity in nude mouse xenografted with human HCT116 cells assessed as abnormality in heart at 5 to 10 mg/kg/day, ip for 18 days by hematoxylin and eosin staining based microscopic analysis; type: organism-based; conditions: in vivo, 432 h; method in brief: as §1
[14] = test system: HCT-116; test: Antimigratory activity against human HCT116 cells at 0.5 uM after 24 hrs by crystal violet staining based transwell migration assay relative to control; type: functional; method in brief: as §3
[15] = Selectivity index, ratio of IC50 for HAF to IC50 for human HCT116 cells; type: toxicity; conditions: HAF cells versus HCT116 cells, read-out: Ratio IC50
[16] = test system: Mus musculus; test: Toxicity in nude mouse xenografted with human HCT116 cells assessed as abnormality in liver at 5 to 10 mg/kg/day, ip for 18 days by hematoxylin and eosin staining based microscopic analysis; type: organism-based; conditions: in vivo, 432 h; method in brief: as §1
[17] = test system: HCT-116; test: Antiproliferative activity against human HCT116 cells after 72 hrs by SRB assay; type: functional, cell-based; conditions: HCT-116, 72 h
[18] = test system: Mus musculus; test: Toxicity in nude mouse xenografted with human HCT116 cells assessed as change in body weight at 5 to 10 mg/kg/day, ip for 18 days; type: organism-based; conditions: in vivo, 432 h; method in brief: as §1
[19] = test system: HCT-116; test: Antitumor activity against human HCT116 cells xenografted in nude mouse assessed as reduction in Ki67 expression in tumor at 5 to 10 mg/kg/day, ip for 18 days by IHC analysis; type: functional, organism-based; method in brief: as §1
[20] = Selectivity index, ratio of IC50 for HAF to IC50 for human HT-29 cells; type: toxicity; conditions: HAF cells versus HT-29 cells, read-out: Ratio IC50
[21] = test system: HCT-116; test: Antimigratory activity against human HCT116 cells after 24 hrs by crystal violet staining based transwell migration assay; type: functional, cell-based
Method in brief: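 HCT116 cells were tested for migration through a transwell chamber at 0.5 and 1 μM, compared against an untreated (0 μM) control. Significance was assessed versus that control.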

[22] = test system: HCT-116; test: Induction of apoptosis in human HCT116 cells at 1 uM after 48 hrs by Annexin V/propidium iodide staining based flow cytometry relative to control; type: functional
[23] = test system: HCT-116; test: Inhibition of cancer stem cell proliferation in human HCT116 cells assessed as decrease in CD133/CD44-positive cell population after 48 hrs by flow cytometry; type: functional, cell-based
Method in brief: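 HCT116 cells, which coexpress CD133 and CD44; the CD133+/CD44+ stem-like population was quantified by flow cytometry after treatment over a concentration series.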

[24] = test system: HCT-116; test: Antitumor activity against human HCT116 cells xenografted in nude mouse assessed as tumor growth inhibition at 5 mg/kg/day, ip for 18 days; type: functional, organism-based; method in brief: as §1
[25] = test system: Mus musculus; test: Decrease in Bmi1 expression in tumors of nude mouse xenografted with human HCT116 cells at 5 to 10 mg/kg/day, ip for 18 days by IHC analysis; type: functional, organism-based; method in brief: as §1
[26] = test system: HCT-116; test: Induction of apoptosis in human HCT116 cells after 48 hrs by Annexin V/propidium iodide staining based flow cytometry; type: functional, cell-based
Method in brief: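 HCT116 cells treated for 48 h; apoptosis scored by flow cytometry as early and late apoptotic fractions, compared with untreated controls.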

[27] = Selectivity index, ratio of IC50 for HAF to IC50 for human HCT8 cells; type: toxicity; conditions: HAF cells versus HCT8 cells, read-out: Ratio IC50
[28] = test system: HCT-116; test: Effect on total H2A protein expression in human HCT116 cells at 0.5 to 4 uM after 8 hrs by Western blot analysis; type: functional, cell-based; method in brief: as §2

IC50 ([2]; HCT-116, 8 h): 830 nM | IC50 [6]: 360 nM | inhibition [7]: Dose-dependent effect | IC50 [8]: 450 nM | IC50 [17]: 250 nM
Compound: COc1cc2c(cc1C(=O)Nc1ccccc1OC(F)(F)F)CC[C@H]1C(C)(C)C(=O)C(C#N)=C[C@]21C
Activity [1]: 56.1% | inhibition [2]: Dose-dependent effect | Activity [3]: Non-Toxic | Activity [4]: inactive | Activity [5]: Non-Toxic | inhibition [9]: Dose-dependent effect | IC50 [10]: 3280 nM | Activity [11]: Non-Toxic | Activity [12]: 70% | Activity [13]: Non-Toxic | Activity [14]: 30% | selectivity ratio [15]: 7.3 to 13.1 | Activity [16]: Non-Toxic | Activity [18]: Non-Toxic | Activity [19]: Active | selectivity ratio [20]: 7.3 to 13.1 | Activity [21]: Dose-dependent effect | Activity [22]: 20.29% | inhibition [23]: Dose-dependent effect | TGI [24]: Active | Activity [25]: Active | Activity [26]: Dose-dependent effect | selectivity ratio [27]: 7.3 to 13.1 | Activity [28]: inactive
